Test results: ChEMBL document CHEMBL2346529, “The human Aurora kinase inhibitor danusertib is a lead compound for anti-trypanosomal drug discovery via target repurposing” (Eur J Med Chem, 2013)
Active and inactive are the calls of the source. The rule behind the calls is not given here.

Assays:
[1] = tested on: Trypanosoma brucei brucei; assay: Antitrypanosomal activity against bloodstream form of Trypanosoma brucei brucei AnTat1.1A assessed as inhibition of growth in log phase at 10 uM after 48 hrs by Cell Titer Blue end-point assay; assay type: functional
Outline: (§1)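 Log-phase bloodstream-form cells were seeded at 1×10^5 cells/mL and exposed to compound at a single concentration (0.2% DMSO) for 48 h (4 doublings). AnTat1.1A cells were grown in HMI-9 with 10% FBS and 10% Serum Plus. 90-13 cells were grown in HMI-9 with G418 (2.5 μg/mL) and hygromycin B (5 μg/mL). Cells were pelleted and incubated 3 h at 37°C with CellTiter-Blue. Fluorescence was read at 560/590 nm, background-subtracted and normalized to DMSO controls.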

[2] = tested on: Trypanosoma brucei brucei; assay: Antitrypanosomal activity against bloodstream form of Trypanosoma brucei brucei AnTat1.1A assessed as inhibition of growth in log phase at 1 uM after 48 hrs by Cell Titer Blue end-point assay; assay type: functional; outline: as §1
[3] = tested on: Trypanosoma brucei brucei; assay: Antitrypanosomal activity against bloodstream form of Trypanosoma brucei brucei Lister 427 90-13 assessed as inhibition of growth in log phase at 10 uM after 48 hrs by Cell Titer Blue end-point assay; assay type: functional; settings: Lister 427 90-13, 48 h; outline: as §1
[4] = tested on: Trypanosoma brucei brucei; assay: Antitrypanosomal activity against bloodstream form of Trypanosoma brucei brucei Lister 427 90-13 assessed as inhibition of growth in log phase at 1 uM after 48 hrs by Cell Titer Blue end-point assay; assay type: functional; settings: Lister 427 90-13, 48 h; outline: as §1
[5] = Selectivity ratio of EC50 for human MOLT4 cells to EC50 for bloodstream form of Trypanosoma brucei rhodesiense YTat1.1; assay type: ADME, cell-based, MOLT-4; settings: read-out: Ratio EC50
Outline: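 Ratio of MOLT-4 EC50 to YTat1.1 EC50. MOLT-4 cells were grown in RPMI 1640 with 20% FBS, seeded at 5×10^4 cells/mL and grown 24 h before compound was added. Treatment used 8 triplicate concentrations between 50 nM and 30 μM for 4 days, followed by a 3 h CellTiter-Blue read at 37°C. The parasite EC50 came from a 48 h CellTiter-Blue dose-response (50 nM–8 μM).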

[6] = tested on: Trypanosoma brucei rhodesiense; assay: Antitrypanosomal activity against bloodstream form of Trypanosoma brucei rhodesiense YTat1.1 assessed as inhibition of growth in log phase after 48 hrs by Cell Titer Blue end-point assay; assay type: functional, organism-based; settings: YTat1.1, 48 h
Outline: (§2)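 Dose-response: at least 8 final concentrations (50 nM–8 μM, 0.2% DMSO), each in triplicate, on log-phase bloodstream-form cells at 1×10^5 cells/mL. Incubation was 48 h at 37°C, 5% CO2, followed by a 3 h CellTiter-Blue fluorescence read with background subtracted. EC50 was derived from inhibition curves. YTat1.1 was culture-adapted from rat blood in HMI-9 with FBS and Serum Plus; its data come from 2–3 independent experiments. 90-13 was grown in HMI-9 with G418 and hygromycin B.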

[7] = tested on: MOLT-4; assay: Cytotoxicity against human MOLT4 cells assessed as inhibition of cell growth after 4 days by Cell Titer Blue end-point assay; assay type: cell-based; settings: MOLT-4, 96 h
Outline: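 MOLT-4 cells in RPMI 1640 with 20% FBS were seeded at 5×10^4 cells/mL and grown 24 h before inhibitor was added. There were 8 concentrations in triplicate, spanning 50 nM to 30 μM final. Treatment lasted 4 days, then CTB was added for 3 h at 37°C. Fluorescence was read at 560Ex/590Em, with cell-free background subtracted and DMSO-only wells taken as 100%. EC50 was fitted from inhibition curves.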

[8] = tested on: Trypanosoma brucei brucei; assay: Antitrypanosomal activity against bloodstream form of Trypanosoma brucei brucei assessed as inhibition of growth in log phase at 1 uM after 48 hrs by Cell Titer Blue end-point assay; settings: read-out: GI
[9] = tested on: Trypanosoma brucei brucei; assay: Antitrypanosomal activity against bloodstream form of Trypanosoma brucei brucei Lister 427 90-13 assessed as inhibition of growth in log phase after 48 hrs by Cell Titer Blue end-point assay; assay type: functional, organism-based; settings: Lister 427 90-13, 48 h; outline: as §2
[10] = tested on: Trypanosoma brucei; assay: Inhibition of NH3-AU1 epitope-tagged recombinant Trypanosoma brucei AUK1 expressed in procyclic form trypanosome AnTat1.1 assessed as decrease in myelin basic protein phosphorylation at 500 nM preincubated for 5 mins by pull down assay in presence of [gamma-32P]ATP
Outline: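 AU1-tagged TbAUK1 came from procyclic AnTat1.1 cells pretreated with 16 μM MG132 for 3 h. Lysate was pre-cleared and immunoprecipitated overnight at 4°C on AU1 beads. Bead kinase was mixed with 160 μg myelin basic protein in Hepes/KCl/NaF/MgCl2/DTT buffer, pH 7.4, with drug preincubated 5 min. Reactions were started with 8 μM ATP plus [γ-32P]ATP and run 30 min at 30°C. Products were read by SDS-PAGE autoradiography.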

Compound	inhibition at 10 µM [1] [%]	inhibition at 1 µM [2] [%]	inhibition at 10 µM [3] [%]	inhibition at 1 µM [4] [%]	selectivity ratio [5]	EC50 [6] [nM]	EC50 [7] [nM]	inhibition of growth at 1 µM [8] [%]	EC50 [9] [nM]	inhibition [10]
Cc1ccc(C)c(CC(=O)N2Cc3[nH]nc(NC(=O)c4ccc(N5CCN(C)CC5)cc4)c3C2)c1	99	34	100	18	2.2	1200	2650	> 60		
Cc1[nH]c2ccccc2c1CC(=O)N1Cc2[nH]nc(NC(=O)c3ccc(N4CCN(C)CC4)cc3)c2C1	98	62	63	34	1	1200		> 60		
COC(C(=O)N1Cc2[nH]nc(NC(=O)c3ccc(N4CCN(C)CC4)cc3)c2C1)c1ccccc1 (racemic)	97	77	25	15	6.8	610	4130	> 60		
Cc1ccc(C(C)C(=O)N2Cc3[nH]nc(NC(=O)c4ccc(N5CCN(C)CC5)cc4)c3C2)cc1 (racemic)	100	19	100	19	6.4	860	5480	> 60		
Cc1nc(CC(=O)N2Cc3[nH]nc(NC(=O)c4ccc(N5CCN(C)CC5)cc4)c3C2)cs1	53	23	14	8						
CN1CCN(c2ccc(C(=O)Nc3n[nH]c4c3CN(C(=O)Cc3c(F)ccc(F)c3F)C4)cc2)CC1	98	52	77	14	6.9	320	2220	> 60		
CN1CCN(c2ccc(C(=O)Nc3n[nH]c4c3CN(C(=O)Cc3cc(F)cc(F)c3)C4)cc2)CC1	98	98	99	37	0.7	910	630	> 60	590	
CN1CCN(c2ccc(C(=O)Nc3n[nH]c4c3CN(C(=O)Cc3ccc(F)c(F)c3)C4)cc2)CC1	98	18	53	29						
CN1CCN(c2ccc(C(=O)Nc3n[nH]c4c3CN(C(=O)Cc3cccc5ccccc35)C4)cc2)CC1	98	82	100	26	23	610	14200	> 60		
CN1CCN(c2ccc(C(=O)Nc3n[nH]c4c3CN(C(=O)Cc3cccc(Cl)c3)C4)cc2)CC1	98	35	98	33	6.9	580	4000	> 60	850	
CN1CCN(c2ccc(C(=O)Nc3n[nH]c4c3CN(C(=O)Cc3c(F)cc(F)cc3F)C4)cc2)CC1	100	23	72	41						
CN1CCN(c2ccc(C(=O)Nc3n[nH]c4c3CN(C(=O)Cc3ccc(F)cc3F)C4)cc2)CC1	98	6	62	40						
Cc1nc(C)c(CC(=O)N2Cc3[nH]nc(NC(=O)c4ccc(N5CCN(C)CC5)cc4)c3C2)s1	35	13	12	6						
CN1CCN(c2ccc(C(=O)Nc3n[nH]c4c3CN(C(=O)Cc3c(F)cccc3F)C4)cc2)CC1	97	20	66	32						
CN1CCN(c2ccc(C(=O)Nc3n[nH]c4c3CN(C(=O)CC3CC(=O)c5ccccc53)C4)cc2)CC1 (racemic)	79	34	35	27						
Cc1cc(C)cc(CC(=O)N2Cc3[nH]nc(NC(=O)c4ccc(N5CCN(C)CC5)cc4)c3C2)c1	99	85	100	26	4.3	1040	4460	> 60	2560	
CN1CCN(c2ccc(C(=O)Nc3n[nH]c4c3CN(C(=O)Cc3cc(F)cc(F)c3F)C4)cc2)CC1	99	44	94	26	1.2	2000	2310	> 60		
CCS(=O)(=O)Nc1ccc2c(c1)/C(=C(/Nc1ccc(CN3CCCCC3)cc1)c1ccccc1)C(=O)N2										Active
CC(C)C(C(=O)N1Cc2[nH]nc(NC(=O)c3ccc(N4CCN(C)CC4)cc3)c2C1)c1ccccc1 (racemic)	99	99	100	62	6.3	400		> 60	670	
CN1CCN(c2ccc(C(=O)Nc3n[nH]c4c3CN(C(=O)Cc3cc(F)ccc3F)C4)cc2)CC1	98	6	97	37						
